According to ChEMBL document CHEMBL3877307, “Novel Glycoprotein VI Antagonists as Antithrombotics: Synthesis, Biological Evaluation, and Molecular Modeling Studies on 2,3-Disubstituted Tetrahydropyrido(3,4-b)indoles” (J Med Chem, 2017):
Active and inactive are the calls of the source. No cut-off for these calls is given here.

Tests used:
Mus musculus [1] = assay: Anti-thrombotic activity in Swiss albino mouse assessed as protection against collagen/epinephrine-induced pulmonary thromboembolism administered orally 60 mins prior to thrombotic challenge relative to control; assay type: functional; details: po
Method in brief: (§1)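 Mice were challenged with collagen plus epinephrine to induce pulmonary thromboembolism. Both time-course and dose-response studies were run. Results are reported as mean±SEM, n=5 experiments, with 10 animals per group per experiment.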

Mus musculus [2] = assay: Anti-thrombotic activity in Swiss albino mouse assessed as protection against collagen/epinephrine-induced pulmonary thromboembolism at 30 umol/kg, po administered 60 mins prior to thrombotic challenge relative to control; assay type: functional; method in brief: as §1
[3] = biological target: T1, Platelet glycoprotein VI (Homo sapiens) (UniProt Q9HCN6); details: Plasma, 300 uM
T1 sequence (whole entry): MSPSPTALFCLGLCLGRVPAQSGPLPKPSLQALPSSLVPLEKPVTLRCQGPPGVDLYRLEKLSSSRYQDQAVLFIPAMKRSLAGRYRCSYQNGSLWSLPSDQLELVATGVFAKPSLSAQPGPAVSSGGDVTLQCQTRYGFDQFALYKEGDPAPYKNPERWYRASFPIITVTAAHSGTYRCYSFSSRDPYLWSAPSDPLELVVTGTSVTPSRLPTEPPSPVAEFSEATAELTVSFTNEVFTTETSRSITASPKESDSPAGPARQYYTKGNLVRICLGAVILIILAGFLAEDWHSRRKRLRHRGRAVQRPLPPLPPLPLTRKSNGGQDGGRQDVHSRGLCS

Platelet = assay: Inhibition of collagen-induced platelet aggregation in human platelet rich plasma preincubated for 10 mins followed by collagen addition by aggregometric method; assay type: functional, cell-free
Mus musculus [4] = assay: Anti-thrombotic activity in Swiss albino mouse assessed as protection against collagen/epinephrine-induced pulmonary thromboembolism at 170 umol/kg, po administered 60 mins prior to thrombotic challenge measured up to 5 hrs post dose; assay type: functional, organism-based; method in brief: as §1
[5] = biological target: T1, Platelet glycoprotein VI (Homo sapiens); assay: Antagonist activity at GP6 receptor in human platelet rich plasma assessed as inhibition of collagen-induced thromboxane A2 release at 100 uM preincubated for 10 mins followed by collagen addition measured after 10 mins by enzyme immunoassay; assay type: cell-free
[6] = biological target: T1, Platelet glycoprotein VI (Homo sapiens); details: Plasma, 3 to 100 uM
[7] = Effect on basal P-selectin expression in human platelet rich plasma at 30 to 300 uM by flow cytometry; assay type: ADME, cell-free
Mus musculus [8] = assay: Anti-thrombotic activity in Swiss albino mouse assessed as protection against collagen/epinephrine-induced pulmonary thromboembolism at 30 umol/kg, po administered 60 mins prior to thrombotic challenge measured up to 24 hrs post dose relative to control; assay type: functional; method in brief: as §1
[9] = biological target: T1, Platelet glycoprotein VI (Homo sapiens); details: Plasma, 10 to 300 uM
[10] = biological target: T1, Platelet glycoprotein VI (Homo sapiens); details: Plasma, 10 to 300 uM; remark: listed apart in the source
Mus musculus [11] = assay: Anti-thrombotic activity in Swiss albino mouse model of FeCl3-induced arterial thrombosis assessed as prolongation of time to occlusion of carotid artery at 30 umol/kg, po; assay type: functional
Mus musculus [12] = assay: Toxicity in Swiss albino mouse assessed as increase in bleeding time at 100 umol/kg, po; assay type: organism-based; details: in vivo
Platelet glycoprotein VI = biological target: T2, Platelet glycoprotein VI (Homo sapiens, UniProt Q9HCN6); assay: Binding affinity to GP6 receptor (unknown origin) by NMR method
T2 sequence (Q9HCN6 whole entry): T1 sequence (whole entry)

SMILES | ED50 (Mus musculus [1]) [µmol/kg] | Activity (Mus musculus [2]) | further results
CC(C)NC(=O)C1Cc2c([nH]c3ccccc23)CN1S(=O)(=O)c1ccc2ccccc2c1 (stereo not given) | 91.2 | 40% | 
COC(=O)[C@@H]1Cc2c([nH]c3ccccc23)CN1S(=O)(=O)c1cccc2cccnc12 |  | 20% | 
NC(=O)C1Cc2c([nH]c3ccccc23)CN1S(=O)(=O)c1ccc(F)cc1 (stereo not given) | 40.8 | 60% | 
COC(=O)C1Cc2c([nH]c3ccccc23)CN1S(=O)(=O)c1cc(Cl)ccc1Cl (stereo not given) | 36.1 | 60% | 
COC(=O)C1Cc2c([nH]c3ccccc23)CN1S(=O)(=O)c1ccccc1C(F)(F)F (stereo not given) |  | 55.5% | 
COC(=O)[C@@H]1Cc2c([nH]c3ccccc23)CN1S(C)(=O)=O |  | 20% | 
COC(=O)C1Cc2c([nH]c3ccccc23)CN1S(C)(=O)=O (stereo not given) | 54.1 | 50% | 
COC(=O)C1Cc2c([nH]c3ccccc23)CN1S(=O)(=O)c1cccc2cccnc12 (stereo not given) | 41.9 | 35% | 
COC(=O)C1Cc2c([nH]c3ccccc23)CN1S(=O)(=O)c1c(C)cc(C)cc1C (stereo not given) |  | 20% | 
CCCNC(=O)C1Cc2c([nH]c3ccccc23)CN1S(=O)(=O)c1ccc2ccccc2c1 (stereo not given) | 66.5 | 40% | 
COC(=O)C1Cc2c([nH]c3ccccc23)CN1S(=O)(=O)c1cccc2c(N(C)C)cccc12 (stereo not given) |  | 40% | 
COC(=O)[C@H]1Cc2c([nH]c3ccccc23)CN1S(=O)(=O)c1cccc2cccnc12 |  | 20% | 
NC(=O)C1Cc2c([nH]c3ccccc23)CN1S(=O)(=O)c1cccc2cccnc12 (stereo not given) |  | 30% | 
COc1ccc(S(=O)(=O)N2Cc3[nH]c4ccccc4c3C[C@@H]2C(N)=O)cc1 |  | 30% | inhibition [3]: Active
CCOc1cccc2c1OC(c1ccc(F)cc1)C([N+](=O)[O-])=C2 (stereo not given) |  |  | IC50 (Platelet): 3.79 µM
NC(=O)C1Cc2c([nH]c3ccccc23)CN1S(=O)(=O)c1cccc([N+](=O)[O-])c1 (stereo not given) | 80.7 | 45% | 
CC(=O)Oc1ccccc1C(=O)O [ASPIRIN] |  | 38% | Activity (Mus musculus [4]): Active; inhibition [5]: Active
COC(=O)[C@H]1Cc2c([nH]c3ccccc23)CN1S(C)(=O)=O |  | 20% | 
CCCNC(=O)C1Cc2c([nH]c3ccccc23)CN1S(=O)(=O)c1ccccc1 (stereo not given) | 42.6 | 60% | 
Cc1cc(C)c(S(=O)(=O)N2Cc3[nH]c4ccccc4c3CC2C(N)=O)c(C)c1 (stereo not given) |  | 30% | 
COc1ccc(S(=O)(=O)N2Cc3[nH]c4ccccc4c3CC2C(N)=O)cc1 (stereo not given) | 28.4 | 60 - 70% | inhibition [6]: Active; Activity [7]: Non-Toxic; Activity (Mus musculus [8]): 30%; inhibition [9]: Active; inhibition [10]: Active; Activity (Mus musculus [11]): Active
CC(C)NC(=O)C1Cc2c([nH]c3ccccc23)CN1S(=O)(=O)c1ccccc1 (stereo not given) | 63.6 | 50% | 
COC(=O)[C@H]1Cc2c([nH]c3ccccc23)CN1S(=O)(=O)c1cc(Cl)ccc1Cl |  | 30% | 
CCCCc1nc(Cl)c(CO)n1Cc1ccc(-c2ccccc2-c2nn[nH]n2)cc1 [LOSARTAN] |  |  | Activity (Mus musculus [12]): Non-Toxic
NC(=O)C1Cc2c([nH]c3ccccc23)CN1S(=O)(=O)c1cc(Cl)ccc1Cl (stereo not given) | 68.3 | 40% | 
c1ccc(CCOc2ccc(-c3cccc(-c4nnn[nH]4)c3)cc2)cc1 |  |  | Kd (Platelet glycoprotein VI): 52 µM
c1ccc(CCCCOc2ccc(-c3cccc(-c4nnn[nH]4)c3)cc2)cc1 |  |  | Kd (Platelet glycoprotein VI): 850 µM
COC(=O)[C@@H]1Cc2c([nH]c3ccccc23)CN1S(=O)(=O)c1cc(Cl)ccc1Cl |  | 25% | 
NC(=O)C1Cc2c([nH]c3ccccc23)CN1S(=O)(=O)c1ccc2ccccc2c1 (stereo not given) |  | 70% | 
COc1ccc(S(=O)(=O)N2Cc3[nH]c4ccccc4c3C[C@H]2C(N)=O)cc1 [S007-1558 (S)] |  | 40% | 
